ChEMBL document CHEMBL3596157, “Heteroaromatic analogs of the resveratrol analog DMU-212 as potent anti-cancer agents” (2015)

Assays:
Type in all cases: functional
NCI-H23 = experiment: Growth inhibition of human NCI-H23 cells after 48 hrs by SRB assay; settings: NCI-H23, 48 h
How it was run: (§1)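 NCI-60 panel screen. Cells exposed for 48 h to five concentrations (10−4, 10−5, 10−6, 10−7 and 10−8 M). Sulforhodamine B optical density is read just before compound addition (time zero) and after 48 h, for both treated and vehicle-control wells. Percent growth is calculated against control. GI50 is the concentration giving a 50% reduction in net cell growth relative to cell numbers on day 0.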

IGROV-1 = experiment: Growth inhibition of human IGROV1 cells after 48 hrs by SRB assay; settings: IGROV-1, 48 h; how it was run: as §1
SNB-19 = experiment: Growth inhibition of human SNB19 cells after 48 hrs by SRB assay; settings: SNB-19, 48 h; how it was run: as §1
K562 = experiment: Growth inhibition of human K562 cells after 48 hrs by SRB assay; settings: K562, 48 h; how it was run: as §1
[1] = Growth inhibition of human BT549 cells after 48 hrs by SRB assay; settings: BT-549, 48 h; how it was run: as §1
NCI-H322M = experiment: Growth inhibition of human NCI-H322M cells after 48 hrs by SRB assay; how it was run: as §1
[2] = Growth inhibition of human HCC2998 cells after 48 hrs by SRB assay; settings: HCC 2998, 48 h; how it was run: as §1
786-0 = experiment: Growth inhibition of human 786-0 cells after 48 hrs by SRB assay; settings: 786-0, 48 h; how it was run: as §1
OVCAR-4 = experiment: Growth inhibition of human OVCAR4 cells after 48 hrs by SRB assay; settings: OVCAR-4, 48 h; how it was run: as §1
U-251 = experiment: Growth inhibition of human U251 cells after 48 hrs by SRB assay; settings: U-251, 48 h
How it was run: (§2)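 NCI-60 panel cells; preliminary single-dose screen at 10−5 M, then five-dose testing at 10−4 to 10−8 M (tenfold steps) with 48 h exposure. SRB-stained optical density read before compound addition (time zero), after 48 h with compound, and with vehicle control. Percent growth is calculated against control. GI50 is the concentration giving 50% reduction in net growth relative to day-0 cell number.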

[3] = Growth inhibition of human NCI-ADR-RES cells after 48 hrs by SRB assay; how it was run: as §1
M14 = experiment: Growth inhibition of human M14 cells after 48 hrs by SRB assay; settings: M14, 48 h; how it was run: as §1
SK-MEL-5 = experiment: Growth inhibition of human SK-MEL-5 cells after 48 hrs by SRB assay; settings: SK-MEL-5, 48 h; how it was run: as §1
A549 = experiment: Growth inhibition of human A549/ATCC cells after 48 hrs by SRB assay; settings: A549, 48 h; how it was run: as §1
NCI-H522 = experiment: Growth inhibition of human NCI-H522 cells after 48 hrs by SRB assay; settings: NCI-H522, 48 h; how it was run: as §1
PC-3 = experiment: Growth inhibition of human PC3 cells after 48 hrs by SRB assay; settings: PC-3, 48 h; how it was run: as §1
UO-31 = experiment: Growth inhibition of human UO31 cells after 48 hrs by SRB assay; settings: UO-31, 48 h; how it was run: as §2
ACHN = experiment: Growth inhibition of human ACHN cells after 48 hrs by SRB assay; how it was run: as §1
KM12 = experiment: Growth inhibition of human KM12 cells after 48 hrs by SRB assay; settings: KM12, 48 h; how it was run: as §1
[4] = Growth inhibition of human RXF393 cells after 48 hrs by SRB assay; settings: RXF 393, 48 h; how it was run: as §1
TK-10 = experiment: Growth inhibition of human TK10 cells after 48 hrs by SRB assay; settings: TK-10, 48 h; how it was run: as §2
SF-268 = experiment: Growth inhibition of human SF268 cells after 48 hrs by SRB assay; settings: SF-268, 48 h; how it was run: as §1
[5] = Growth inhibition of human MOLT4 cells after 48 hrs by SRB assay; settings: MOLT-4, 48 h; how it was run: as §1
UACC-257 = experiment: Growth inhibition of human UACC257 cells after 48 hrs by SRB assay; settings: UACC-257, 48 h; how it was run: as §2
[6] = Growth inhibition of human RPMI8226 cells after 48 hrs by SRB assay; settings: RPMI-8226, 48 h; how it was run: as §1
HCT-15 = experiment: Growth inhibition of human HCT15 cells after 48 hrs by SRB assay; settings: HCT-15, 48 h; how it was run: as §1
HOP-62 = experiment: Growth inhibition of human HOP62 cells after 48 hrs by SRB assay; settings: HOP-62, 48 h; how it was run: as §1
NCI-H226 = experiment: Growth inhibition of human NCI-H226 cells after 48 hrs by SRB assay; settings: NCI-H226, 48 h; how it was run: as §1
OVCAR-8 = experiment: Growth inhibition of human OVCAR8 cells after 48 hrs by SRB assay; settings: OVCAR-8, 48 h; how it was run: as §1
A498 = experiment: Growth inhibition of human A498 cells after 48 hrs by SRB assay; settings: A498, 48 h; how it was run: as §1
CCRF-CEM = experiment: Growth inhibition of human CCRF-CEM cells after 48 hrs by SRB assay; how it was run: as §1
HT-29 = experiment: Growth inhibition of human HT-29 cells after 48 hrs by SRB assay; settings: HT-29, 48 h; how it was run: as §1
HCT-116 = experiment: Growth inhibition of human HCT116 cells after 48 hrs by SRB assay; settings: HCT-116, 48 h; how it was run: as §1
[7] = Growth inhibition of human HOP92 cells after 48 hrs by SRB assay; settings: HOP-92, 48 h; how it was run: as §1
[8] = Growth inhibition of human SF295 cells after 48 hrs by SRB assay; settings: SF-295, 48 h; how it was run: as §1
MCF7 = experiment: Growth inhibition of human MCF7 cells after 48 hrs by SRB assay; settings: MCF7, 48 h; how it was run: as §1
CAKI-1 = experiment: Growth inhibition of human Caki1 cells after 48 hrs by SRB assay; settings: CAKI-1, 48 h; how it was run: as §1
OVCAR-5 = experiment: Growth inhibition of human OVCAR5 cells after 48 hrs by SRB assay; settings: OVCAR-5, 48 h; how it was run: as §1
[9] = Growth inhibition of human Hs578T cells after 48 hrs by SRB assay; settings: Hs-578T; how it was run: as §1
[10] = Growth inhibition of human SF539 cells after 48 hrs by SRB assay; settings: SF-539, 48 h; how it was run: as §1
[11] = Growth inhibition of human COLO205 cells after 48 hrs by SRB assay; settings: COLO 205, 48 h; how it was run: as §1
MDA-MB-435 = experiment: Growth inhibition of human MDA-MB-435 cells after 48 hrs by SRB assay; settings: MDA-MB-435, 48 h; how it was run: as §1
SW-620 = experiment: Growth inhibition of human SW620 cells after 48 hrs by SRB assay; settings: SW-620, 48 h; how it was run: as §2
SK-MEL-2 = experiment: Growth inhibition of human SK-MEL-2 cells after 48 hrs by SRB assay; settings: SK-MEL-2, 48 h; how it was run: as §1
SK-MEL-28 = experiment: Growth inhibition of human SK-MEL-28 cells after 48 hrs by SRB assay; settings: SK-MEL-28, 48 h; how it was run: as §1
MDA-MB-231 = experiment: Growth inhibition of human MDA-MB-231/ATCC cells after 48 hrs by SRB assay; settings: MDA-MB-231, 48 h; how it was run: as §1
SN12C = experiment: Growth inhibition of human SN12C cells after 48 hrs by SRB assay; how it was run: as §1
[12] = Growth inhibition of human LOXIMVI cells after 48 hrs by SRB assay; settings: LOX IMVI; how it was run: as §1
SNB-75 = experiment: Growth inhibition of human SNB75 cells after 48 hrs by SRB assay; settings: SNB-75, 48 h; how it was run: as §2
SK-OV-3 = experiment: Growth inhibition of human SKOV3 cells after 48 hrs by SRB assay; settings: SK-OV-3, 48 h; how it was run: as §1
Malme-3M = experiment: Growth inhibition of human MALME-3M cells after 48 hrs by SRB assay; how it was run: as §1
UACC-62 = experiment: Growth inhibition of human UACC62 cells after 48 hrs by SRB assay; settings: UACC-62, 48 h; how it was run: as §2
DU-145 = experiment: Growth inhibition of human DU145 cells after 48 hrs by SRB assay; settings: DU-145, 48 h; how it was run: as §1
SR = experiment: Growth inhibition of human SR cells after 48 hrs by SRB assay; how it was run: as §2
[13] = Growth inhibition of human EKVX cells after 48 hrs by SRB assay; how it was run: as §1
OVCAR-3 = experiment: Growth inhibition of human OVCAR3 cells after 48 hrs by SRB assay; settings: OVCAR-3, 48 h; how it was run: as §1
NCI-H460 = experiment: Growth inhibition of human NCI-H460 cells after 48 hrs by SRB assay; settings: NCI-H460, 48 h; how it was run: as §1

**Q.** For `COc1cc(/C=C/c2cc3ccccc3s2)cc(OC)c1OC`, which GI50 (NCI-H23) is on record?
**A.** 324 nM

**Q.** And the GI50 (IGROV-1)?
**A.** 520 nM

**Q.** And the GI50 (SNB-19)?
**A.** 362 nM

**Q.** And the GI50 (K562)?
**A.** 88 nM

**Q.** What about the GI50 [1] of the same compound?
**A.** 326 nM

**Q.** What about the GI50 (NCI-H322M) of the same compound?
**A.** 649 nM

**Q.** What about the GI50 [2] of the same compound?
**A.** 307 nM

**Q.** And the GI50 (786-0)?
**A.** 445 nM

**Q.** And the GI50 (OVCAR-4)?
**A.** 553 nM

**Q.** And the GI50 (U-251)?
**A.** 338 nM

**Q.** What about the GI50 [3] of the same compound?
**A.** 70 nM

**Q.** And the GI50 (M14)?
**A.** 169 nM

**Q.** What about the GI50 (SK-MEL-5) of the same compound?
**A.** 267 nM

**Q.** What about the GI50 (A549) of the same compound?
**A.** 310 nM

**Q.** What about the GI50 (NCI-H522) of the same compound?
**A.** 153 nM

**Q.** What about the GI50 (PC-3) of the same compound?
**A.** 276 nM

**Q.** What about the GI50 (UO-31) of the same compound?
**A.** 513 nM

**Q.** And the GI50 (ACHN)?
**A.** 810 nM

**Q.** What about the GI50 (KM12) of the same compound?
**A.** 213 nM

**Q.** And the GI50 [4]?
**A.** 168 nM

**Q.** What about the GI50 (TK-10) of the same compound?
**A.** 566 nM

**Q.** And the GI50 (SF-268)?
**A.** 985 nM

**Q.** And the GI50 [5]?
**A.** 424 nM

**Q.** And the GI50 (UACC-257)?
**A.** 520 nM

**Q.** And the GI50 [6]?
**A.** 268 nM

**Q.** What about the GI50 (HCT-15) of the same compound?
**A.** 328 nM

**Q.** And the GI50 (HOP-62)?
**A.** 420 nM

**Q.** And the GI50 (NCI-H226)?
**A.** 442 nM

**Q.** What about the GI50 (OVCAR-8) of the same compound?
**A.** 352 nM

**Q.** And the GI50 (A498)?
**A.** 213 nM

**Q.** And the GI50 (CCRF-CEM)?
**A.** 262 nM

**Q.** And the GI50 (HT-29)?
**A.** 234 nM

**Q.** And the GI50 (HCT-116)?
**A.** 246 nM

**Q.** And the GI50 [7]?
**A.** 322 nM

**Q.** And the GI50 [8]?
**A.** 442 nM

**Q.** What about the GI50 (MCF7) of the same compound?
**A.** 285 nM

**Q.** And the GI50 (CAKI-1)?
**A.** 4350 nM

**Q.** And the GI50 (OVCAR-5)?
**A.** 547 nM

**Q.** And the GI50 [9]?
**A.** 275 nM

**Q.** What about the GI50 [10] of the same compound?
**A.** 299 nM

**Q.** And the GI50 [11]?
**A.** 209 nM

**Q.** And the GI50 (MDA-MB-435)?
**A.** 36 nM

**Q.** What about the GI50 (SW-620) of the same compound?
**A.** 293 nM

**Q.** What about the GI50 (SK-MEL-2) of the same compound?
**A.** 323 nM

**Q.** What about the GI50 (SK-MEL-28) of the same compound?
**A.** 346 nM

**Q.** And the GI50 (MDA-MB-231)?
**A.** 450 nM

**Q.** And the GI50 (SN12C)?
**A.** 666 nM

**Q.** What about the GI50 [12] of the same compound?
**A.** 382 nM

**Q.** And the GI50 (SNB-75)?
**A.** 190 nM

**Q.** What about the GI50 (SK-OV-3) of the same compound?
**A.** 263 nM

**Q.** What about the GI50 (Malme-3M) of the same compound?
**A.** 826 nM

**Q.** What about the GI50 (UACC-62) of the same compound?
**A.** 185 nM

**Q.** What about the GI50 (DU-145) of the same compound?
**A.** 402 nM

**Q.** What about the GI50 (SR) of the same compound?
**A.** 120 nM

**Q.** What about the GI50 [13] of the same compound?
**A.** 10300 nM

**Q.** What about the GI50 (OVCAR-3) of the same compound?
**A.** 224 nM

**Q.** And the GI50 (NCI-H460)?
**A.** 351 nM
